Assay results from ChEMBL document CHEMBL3352284, “Synthesis of 7-halogenated isatin sulfonamides: nonradioactive counterparts of caspase-3/-7 inhibitor-based potential radiopharmaceuticals for molecular imaging of apoptosis” (J Med Chem, 2014).

Key:
Caspase-1 = target: T1, Caspase-1 (Homo sapiens, UniProt P29466); assay: Inhibition of human recombinant caspase 1 using Ac-YVAD-AMC substrate assessed as accumulation of cleaved fluorogenic product
T1 sequence (P29466 whole entry): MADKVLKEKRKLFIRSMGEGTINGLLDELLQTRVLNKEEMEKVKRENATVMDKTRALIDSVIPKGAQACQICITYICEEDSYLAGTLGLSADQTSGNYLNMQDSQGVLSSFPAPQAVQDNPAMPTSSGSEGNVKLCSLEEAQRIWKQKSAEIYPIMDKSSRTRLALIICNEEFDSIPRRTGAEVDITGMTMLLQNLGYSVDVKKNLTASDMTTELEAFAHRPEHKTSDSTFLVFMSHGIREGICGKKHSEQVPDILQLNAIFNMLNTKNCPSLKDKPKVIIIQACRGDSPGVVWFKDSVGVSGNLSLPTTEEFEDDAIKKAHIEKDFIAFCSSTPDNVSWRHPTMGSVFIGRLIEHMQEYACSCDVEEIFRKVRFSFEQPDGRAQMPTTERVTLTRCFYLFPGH
How it was run: (§1)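 Inhibitor in DMSO (1−5%) at final 500 μM down to 5 pM in tenfold steps, preincubated 10 min. Peptide-AMC substrate then added (final 10 μM) and reacted 10 min at 37 °C. Released AMC read by fluorescence, excitation 360 nm, emission 460 nm.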

Caspase-7 = target: T2, Caspase-7 (Homo sapiens, UniProt P55210); assay: Inhibition of human recombinant caspase 7 using Ac-DEVD-AMC substrate assessed as accumulation of cleaved fluorogenic product; how it was run: as §1
T2 sequence (P55210 whole entry): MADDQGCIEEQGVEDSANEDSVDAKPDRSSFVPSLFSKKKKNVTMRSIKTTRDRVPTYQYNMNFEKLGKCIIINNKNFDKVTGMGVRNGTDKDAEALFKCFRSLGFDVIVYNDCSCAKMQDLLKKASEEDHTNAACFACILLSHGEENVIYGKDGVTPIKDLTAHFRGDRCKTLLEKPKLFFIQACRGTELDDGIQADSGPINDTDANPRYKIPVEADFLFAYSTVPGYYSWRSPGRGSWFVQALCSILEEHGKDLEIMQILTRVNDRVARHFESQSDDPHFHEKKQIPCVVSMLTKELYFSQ

Caspase-6 = target: T3, Caspase-6 (Homo sapiens, UniProt P55212); assay: Inhibition of human recombinant caspase 6 using Ac-VEID-AMC substrate assessed as accumulation of cleaved fluorogenic product; how it was run: as §1
T3 sequence (P55212 whole entry): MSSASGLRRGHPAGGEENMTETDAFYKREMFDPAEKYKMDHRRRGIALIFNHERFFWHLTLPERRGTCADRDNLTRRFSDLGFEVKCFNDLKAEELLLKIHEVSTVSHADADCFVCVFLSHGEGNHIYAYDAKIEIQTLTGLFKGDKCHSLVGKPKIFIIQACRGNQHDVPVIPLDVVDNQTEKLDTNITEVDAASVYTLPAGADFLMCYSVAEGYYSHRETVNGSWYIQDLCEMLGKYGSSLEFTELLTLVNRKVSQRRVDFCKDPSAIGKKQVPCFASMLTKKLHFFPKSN

Caspase-3 = target: T4, Caspase-3 (Homo sapiens, UniProt P42574); assay: Inhibition of human recombinant caspase 3 using Ac-DEVD-AMC substrate assessed as accumulation of cleaved fluorogenic product; how it was run: as §1
T4 sequence (P42574 whole entry): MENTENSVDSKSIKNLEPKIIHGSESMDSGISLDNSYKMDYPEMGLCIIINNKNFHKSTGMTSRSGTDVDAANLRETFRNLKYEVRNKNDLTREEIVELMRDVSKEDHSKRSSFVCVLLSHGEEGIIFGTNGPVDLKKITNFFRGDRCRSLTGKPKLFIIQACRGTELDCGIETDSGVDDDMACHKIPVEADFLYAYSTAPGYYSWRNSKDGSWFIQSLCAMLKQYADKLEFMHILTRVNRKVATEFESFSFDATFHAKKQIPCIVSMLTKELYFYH

| Structure (SMILES) | IC50 (Caspase-1) [nM] | IC50 (Caspase-7) [nM] | IC50 (Caspase-6) [nM] | IC50 (Caspase-3) [nM] |
| --- | --- | --- | --- | --- |
| COC[C@@H]1CCCN1S(=O)(=O)c1cc(I)c2c(c1)C(=O)C(=O)N2CCCCO | 500000 | 279 | 500000 | 33.2 |
| CCN1C(=O)C(=O)c2cc(S(=O)(=O)N3CCC[C@H]3COC)cc(Br)c21 |  |  |  | 133 |
| CCCCN1C(=O)C(=O)c2cc(S(=O)(=O)N3CCC[C@H]3COC)cc(I)c21 | > 500000 | 907 | > 500000 | 17.4 |
| COC[C@@H]1CCCN1S(=O)(=O)c1cc(Br)c2c(c1)C(=O)C(=O)N2C |  | 553 |  | 353 |
| COC[C@@H]1CCCN1S(=O)(=O)c1cc(I)c2c(c1)C(=O)C(=O)N2CCCCF | 500000 | 68.1 | 500000 | 50.7 |
| CCCN1C(=O)C(=O)c2cc(S(=O)(=O)N3CCC[C@H]3COC)cc(I)c21 |  | 42.4 |  | 124 |
| COC[C@@H]1CCCN1S(=O)(=O)c1cc(I)c2c(c1)C(=O)C(=O)N2CCCF | > 500000 |  | 28500 | 20.1 |
| CCCCN1C(=O)C(=O)c2cc(S(=O)(=O)N3CCC[C@H]3COC)cc(F)c21 | 9970 | 9.7 | 78900 | 2.9 |
| COC[C@@H]1CCCN1S(=O)(=O)c1cc(F)c2c(c1)C(=O)C(=O)N2 | > 500000 | 6620 | > 500000 | > 500000 |
| COC[C@@H]1CCCN1S(=O)(=O)c1ccc2c(c1)C(=O)C(=O)N2 | > 500000 |  | 500000 |  |
| COC[C@@H]1CCCN1S(=O)(=O)c1cc(Br)c2c(c1)C(=O)C(=O)N2CCCCF |  | 5.95 |  | 31.5 |
| COC[C@@H]1CCCN1S(=O)(=O)c1cc(F)c2c(c1)C(=O)C(=O)N2CCCCF | 7430 | 39.3 | 12900 | 41 |
| CCCCN1C(=O)C(=O)c2cc(S(=O)(=O)N3CCC[C@H]3COC)cc(Cl)c21 | 500000 | 263 | 500000 | 57.7 |
| CCCN1C(=O)C(=O)c2cc(S(=O)(=O)N3CCC[C@H]3COC)cc(Br)c21 |  | 157 |  | 26.2 |
| CCCCN1C(=O)C(=O)c2cc(S(=O)(=O)N3CCC[C@H]3COC)cc(Br)c21 |  | 3.3 |  | 46.9 |
| COC[C@@H]1CCCN1S(=O)(=O)c1cc(I)c2c(c1)C(=O)C(=O)N2 |  | > 500000 |  | > 500000 |
| COC[C@@H]1CCCN1S(=O)(=O)c1cc(Cl)c2c(c1)C(=O)C(=O)N2CCCCF | 2590 | 55.7 | 500000 | 4.8 |
| COC[C@@H]1CCCN1S(=O)(=O)c1cc(Br)c2c(c1)C(=O)C(=O)N2 |  | > 500000 |  | > 500000 |
| COC[C@@H]1CCCN1S(=O)(=O)c1cc(Br)c2c(c1)C(=O)C(=O)N2CCCCO | > 500000 | 22.7 | > 500000 | 2.6 |
| COC[C@@H]1CCCN1S(=O)(=O)c1cc(I)c2c(c1)C(=O)C(=O)N2C |  | 10500 |  | 1190 |
| CCN1C(=O)C(=O)c2cc(S(=O)(=O)N3CCC[C@H]3COC)cc(I)c21 |  | 20.1 |  | 210 |
| COC[C@@H]1CCCN1S(=O)(=O)c1cc(Cl)c2c(c1)C(=O)C(=O)N2 | 500000 | > 500000 | > 500000 | > 500000 |
| COC[C@@H]1CCCN1S(=O)(=O)c1cc(Br)c2c(c1)C(=O)C(=O)N2CCCF |  | 20.1 |  | 81.4 |
